Compound activity as filed in PubChem BioAssay.
A selection: hits, their analogues and other compounds. The true share with any hit is near 2.3%.
OXTR ag – agonists of human oxytocin receptor; P30559; CHO-OTR cells, Fluo-8 calcium fluorescence; normalized: DMSO 0%, oxytocin 100%; activation, % at 3 µM; 320,000 tested, 0.32% active; AID 2435;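 active = activation above the mean of all tested compounds plus 3 SD, cutoff set per screening run, cut at about 20% in these data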;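 note: peak over basal fluorescence ratio from a 100 s FLIPR kinetic read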
TAAR1 ag – human TAAR1 agonism. 360,000 tested, 0.99% active. CHO RD-HGA16 TAAR1, Fluo-8 calcium fluorescence; vehicle wells 0%, saturating PEA agonist 100%. activation, % at 3 µM;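 active = activation above the mean activation of all test compounds in the run plus 3 SD, cut at about 38% in these data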
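Test system: RD-HGA16 (CHO) cells co-expressing Gα16 and hTAAR1; dosing: one-point dosing at 3 µM (nominal); timing: 17-24 h seeding, 75 min 37 °C dye, 30 min RT; signal: kinetic Fluo-8 calcium fluorescence; read-out basis: % activation relative to PEA EC100 response; controls: DMSO and PEA EC100; replicates: n 1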
V1aR counter – counter-screen for oxytocin receptor agonists: human V1a receptor agonists; CHO-V1R cells, Fluo-8 calcium fluorescence, agonist mode; 0% DMSO, 100% 3 nM vasopressin; 320,000 tested, 0.25% active; activation, % at 3 µM; AID 2797;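 active = activation above the mean activation of all tested compounds plus 3 SD, per screening run, cut at about 20% in these data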;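 note: signal is peak over basal fluorescence ratio across a 100 second FLIPR read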
Target sequence (P37288 whole entry, looked up): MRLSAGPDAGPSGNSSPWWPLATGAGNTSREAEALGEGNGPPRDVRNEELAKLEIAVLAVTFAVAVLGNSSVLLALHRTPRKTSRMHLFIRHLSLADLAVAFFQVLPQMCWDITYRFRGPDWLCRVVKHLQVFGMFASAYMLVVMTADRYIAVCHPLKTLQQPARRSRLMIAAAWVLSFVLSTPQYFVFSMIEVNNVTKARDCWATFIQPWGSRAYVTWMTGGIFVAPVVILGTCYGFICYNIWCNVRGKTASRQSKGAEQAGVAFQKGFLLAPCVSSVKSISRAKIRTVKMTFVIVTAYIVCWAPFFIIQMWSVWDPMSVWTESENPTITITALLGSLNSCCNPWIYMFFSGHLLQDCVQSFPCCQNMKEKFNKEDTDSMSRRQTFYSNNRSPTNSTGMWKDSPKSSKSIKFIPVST
OXTR potentiate – potentiates the human oxytocin receptor response. 320,000 tested, 0.061% active. P30559. CHO-OTR cells, Fluo-8 calcium fluorescence, potentiator mode; 0% = oxytocin EC15, 100% = EC100. activation, % at 3 µM;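 active = activation above that plate's cutoff, the mean activation of tested compounds plus 3 SD, cut at about 6.6% in these data, passing the limit was not always enough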;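 note: 100% uses oxytocin at 75 nM as the full agonist control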
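test system = CHO-OTR cells, human receptor | compound = single-point 3.0 µM | schedule = 6 min compound pre-incubation at room temperature, 100 s kinetic read | signal = Fluo-8 no-wash calcium dye fluorescence, excitation 470-495 nm, emission 515-575 nm | repeats = single well per compound, singlicate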
TAAR1 antagonist – antagonists of human TAAR1 | 360,000 tested, 1.5% active | Q96RJ0 | CHO RD-HGA16 TAAR1, Fluo-8 calcium fluorescence, antagonist | inhibition, % at 3 µM;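 active = inhibition above a per-plate cutoff, the mean inhibition of test compounds on that plate plus 3 SD, cut at about 49% in these data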;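 note: 0% = DMSO plus EC80 beta-PEA response and 100% = DMSO alone without agonist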
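Material: RD-HGA16 CHO cells with stable hTAAR1 and Gα16; Dosing: single nominal final test compound concentration of 3 µM; Schedule: seeding 17-24 h prior, 75-min 37 °C, 30-min RT dye loading; Detection: kinetic Fluo-8 calcium fluorescence measurement; Measure: % inhibition from peak post-agonist over basal fluorescence ratio; Benchmarks: vehicle and agonist controls.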
Numbers without * were called inactive; / = no result shown.

SMILES	OXTR ag	TAAR1 ag	V1aR counter	OXTR potentiate	TAAR1 antagonist
COc1ccc(C(=O)Nc2cccc(/C(C)=N\NC(=O)c3ccoc3C)c2)cc1OC	/	13	/	/	49*
CCOc1cc(CNCc2ccccc2)ccc1OCc1ccc(Cl)cc1	26*	48*	28*	-20	47
O=C(CSc1ncccc1C(=O)O)NCCC1=CCCCC1	2	96*	1	4	77*
CCNC(=O)c1cc2c(c(-c3cccc(-c4cc5ccccc5o4)c3)n1)[C@H](CCO)N(C(=O)NC(C)C)C2	/	12	/	/	56*
COc1ccc(CNC(=O)c2sc(=O)n(Cc3ccc(-c4ccccc4)cc3)c2C)cc1OC	/	5	/	/	65*
COC(=O)[C@]12C[C@H](CC(=O)NCc3cccs3)C(=O)N(CCC3=CCCCC3)C1=C[C@H](C(C)(C)C)O[C@@H]2C	/	-2	/	/	-29
COc1cccc(N=Nc2ccc(O)c3ncccc23)c1	-2	18	1	8	70*
CN1C[C@@H]2[C@@H]3C(=O)N(Cc4ccccc4)C(=O)[C@@H]3[C@](Cc3ccccc3)(C1=O)N2C(=O)c1ccc(C(C)(C)C)cc1	/	42*	/	/	17
CCCCn1nnnc1C(c1cc2ccccc2o1)N1CCN(c2ncccc2C#N)CC1 (stereo not drawn)	/	1	/	/	-3
Cc1nc2ccccc2c(=O)n1CCc1ccccc1	-1	4	0	1	5
O=C(NC(=S)Nc1cccc(NC(=S)NC(=O)c2ccccc2)c1)c1ccccc1	/	3	/	/	15
CCC(CC)N1CCN(Cc2nc3ccc([N+](=O)[O-])cc3c(=O)n2-c2ccccc2F)CC1	0	1	0	-10	-15
CC(=O)NC(=S)Nc1ccccc1N1CCN(C(=O)c2ccccc2)CC1	1	15	1	-4	6
CC1=C(C(=O)N(C(C)C)C(C)C)CC(CC(=O)NCc2cccc3ccccc23)C(=O)N1Cc1ccc(C(C)(C)C)cc1 (stereo not drawn)	/	1	/	/	-3
O=[N+]([O-])c1cc([N+](=O)[O-])c2cc(-c3cccnc3)[nH]c2c1	3	19	3	-4	49*
O=[N+]([O-])c1cc(Cl)c(O)c2ncccc12	/	0	/	/	9
O=S(=O)(c1cccc(-c2csc(N/N=C/c3ccco3)n2)c1)N1CCOCC1	0	12	1	0	60*
O=C(NCC(c1ccco1)N1CCCC1)c1ccc(S(=O)(=O)Nc2ccc(F)cc2)cc1 (stereo not drawn)	9	40*	6	-11	-7
CCOC(=O)c1ccc(S(=O)(=O)Nc2ccccc2-c2nnn(CC)n2)cc1	/	4	/	/	53*
COc1ccc(Cc2nnc(NC(=O)CSc3ccccc3)s2)cc1OC	7	50*	9	-9	1
Cc1ccc2nc(/C(C#N)=C\c3cc(O)ccc3[N+](=O)[O-])[nH]c2c1	-1	-1	0	-7	9
CCc1ccc(OCC(=O)NNC(=S)NC(=O)C2CC2)c(Br)c1	/	40*	/	/	9
C=CCn1c(CSCc2ccc(C)cc2)nnc1SCC(=O)NCc1ccccc1	-2	18	1	-24	50*
Cc1nc2nc(C)n(CCN3CCOCC3)c(=O)c2c(-c2cccc([N+](=O)[O-])c2)c1C(=O)CCCCCCCCCCN1CCC(c2ccccc2)(c2ccccc2)CC1	/	18	/	/	49*
CCCc1nc2c3ccccc3ccn2c1Cc1ccc(OC)cc1C	/	-1	/	/	-28
SMILES	OXTR ag	TAAR1 ag	V1aR counter	OXTR potentiate	TAAR1 antagonist
Nc1nonc1N/N=C\c1ccccc1	-1	41*	0	4	-22
CN(C)C(=O)c1ccc(Nc2nc(-c3cccs3)nc3ccccc23)cc1	0	9	1	-9	51*
CCN(CC(=O)Nc1ccc(NC(C)=O)cc1)C(=O)c1cn(-c2ccccc2)nc1-c1cccs1	/	13	/	/	64*
Cc1ccc(NC(=O)CN2CCCCCC2)cc1[N+](=O)[O-]	-1	1	-1	3	-22
CCn1c(C)nc2cc(C(=O)NNC(=O)Nc3ccc(Cl)c(Cl)c3)ccc21	0	41*	1	-16	20
C[C@@H]1CN([C@H](C)CO)C(=O)CCCn2nncc2CO[C@@H]1CN(C)S(C)(=O)=O	/	2	/	/	-22
Cc1cc(N2CCC(C)CC2)c(F)cc1[N+](=O)[O-]	0	1	0	2	-9
CC(=O)Nc1ccc(CN2C(=O)C(C)(C)ON=C2c2ccc(C(F)(F)F)cc2)cc1	/	2	/	/	-19
CCCCCc1c(C)nc(Nc2ccccc2)[nH]c1=O	4	38*	6	-31	-1
CN1CCN(C(=O)c2cnn3c(C(F)(F)F)cc(-c4cccs4)nc23)CC1	-1	1	0	-3	-4
CCOc1cccc(-c2c(C(=O)N/N=C/c3ccc(C)s3)nnn2-c2nonc2N)c1	3	53*	9	-4	-13
OCC1(Cc2ccccc2)CCN(CCCC2CCCC2)CC1	2	12	3	-7	-2
CC(=O)Nc1ccc(NC(=O)Nc2cccc(Cl)c2)cc1	0	40*	0	-9	14
Cc1csc(NC(=S)NC(=O)c2ccccc2)n1	3	5	0	-7	-14
CC(=NNc1nc2ccccc2s1)c1ncccn1	/	49*	/	/	74*
O=C(COc1ccc([N+](=O)[O-])cc1)Nc1ccc(S(=O)(=O)N2CCOCC2)cc1	16	47*	12	-10	-7
O=C(NCc1ccccc1C(F)(F)F)c1cccc2c1C(=O)c1ccc(N3CCOCC3)cc1S2(=O)=O	5	20	6	-3	56*
